{"source": "paper PMC5221799", "about": "(International Journal of Nanomedicine, 2016)", "key": {"[1]": {"system": "MCF7/ADR (Dox-resistant) cells", "experiment": "CCK-8 cytotoxicity assay in MCF7/ADR cells", "assay_type": "cell-based, human", "settings": "for IC50: read-out: IC50 of Dox or equivalent NLS-Dox, MCF7/ADR cells, CCK-8, mean ± SD (n=5)", "procedure,_shortened": "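CCK-8 assay in MCF7 and MCF7/ADR cells (Dox withdrawn from resistant line 1 week prior). Cells seeded at 0.5×10^4/well, grown overnight, then exposed to a concentration range for 48 or 96 h. CCK-8 was added for 1 h at 37°C and A450 read. Viability = (Asample−Ablank)/(Anon-treated−Ablank)×100%. n=5.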"}, "MCF7/ADR cells": {"system": "MCF7/ADR cells", "experiment": "Annexin V-FITC/propidium iodide apoptosis assay by flow cytometry", "assay_type": "cell-based, human", "settings": "48 hours of incubation, Dox 20 μM", "procedure,_shortened": "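MCF7/ADR cells (DMEM, 10% FBS; resistance kept with 1 μg/mL Dox, withdrawn 1 week before use) seeded at 10^5 cells/well and left 24 h. Treated with free Dox or nanoparticles (Dox 20 μM and/or anti-miR21 213.3 nM) for 48 h. Cells were washed, trypsinised, and stained with annexin V–FITC/PI for 15 min at room temperature in the dark, then analysed by flow cytometry. Untreated cells served as blanks; three repeats.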"}, "MCF7/ADR xenografts": {"system": "MCF7/ADR xenografts", "experiment": "In vivo antitumor efficacy in MCF7/ADR xenografts", "set-up": "species or system BALB/c nude mice", "settings": "tail vein every 3 days five times, n=6"}}, "note": "Where two headings read alike, the source gives them in different places."}
{"molecule": "COc1cccc2c1C(=O)c1c(O)c3c(c(O)c1C2=O)C[C@@](O)(C(=O)CO)C[C@@H]3O[C@H]1C[C@H](N)[C@H](O)[C@H](C)O1", "note": "[Free Dox, doxorubicin]", "values": [{"measurement": "IC50 in MCF7/ADR cells relative to parent MCF7 cells", "setting": "[1]; 48 hours incubation", "result": "over 20 fold"}, {"measurement": "IC50", "setting": "[1]; 48 hours", "result": "49.4 ± 2.58", "unit": "µM"}, {"measurement": "IC50", "setting": "[1]; 96 hours", "result": "30 ± 1.46", "unit": "µM"}, {"measurement": "apoptotic cells", "setting": "MCF7/ADR cells", "result": 10.75, "unit": "%"}, {"measurement": "effect on growth of MCF7/ADR xenografts", "setting": "MCF7/ADR xenografts; free Dox 7.6 mg/kg", "result": "slight inhibitory effect"}, {"measurement": "body weight change of tumor-bearing mice", "setting": "MCF7/ADR xenografts; measured for 3 weeks", "result": "significant weight loss"}]}
